According to ChEMBL document CHEMBL1772994, “Metabolic stability of 6,7-dialkoxy-4-(2-, 3- and 4-[18F]fluoroanilino)quinazolines, potential EGFR imaging probes” (Bioorg Med Chem, 2011):

Assays:
Hepatocyte = assay: Metabolic stability in cryopreserved human hepatocytes after 90 mins by radio-TLC assay; type: ADME, cell-based; settings: 1.5 h
Outline: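 Cryopreserved female human hepatocytes were thawed and resuspended in modified Krebs-Henseleit buffer, and the radiotracer in buffer was added to cell wells. Incubation was at 37 °C, 5% CO2. Aliquots taken at 5–120 min went into MeOH (2 volumes), were vortexed and centrifuged at 10,000 G for 5 min. Supernatant was run on silica TLC (10% EtOH/EtOAc) and read by radio-TLC scan. Viability was checked by Trypan Blue.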

Mus musculus [1] = assay: Biodistribution in tumor of EGFR positive-MDA-MB-468 cells-xenografted tumor-bearing nude SCID mouse at 1 to 2 MBq, iv after 1 to 3 hrs postinjection; settings: in vivo
Mus musculus [2] = assay: Biodistribution in tumor of 1 mg/kg PD153035 pretreated EGFR positive-MDA-MB-468 cells-xenografted tumor-bearing nude SCID mouse 1 to 2 MBq, iv after 1 hr relative to control; type: ADME, organism-based, Neoplasm; parameters: dose 1 mg/kg, route intravenous; settings: in vivo
Outline: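 A blocking arm received PD153035 1 mg/kg iv one hour before tail-vein injection of 1–2 MBq radiotracer in saline under isoflurane, compared with a control group. Nude SCID mice bore MDA-MB-468 flank xenografts (n = 4 per time point). Tumor was excised, weighed and counted, giving decay-corrected %ID/g.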

Bone [3] = assay: Biodistribution in tumor-bearing nude SCID mouse bone at 1 to 2 MBq, iv after 1 hr postinjection; type: ADME, organism-based, Bone element; settings: in vivo
Outline: (§1)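 Nude SCID mice bearing subcutaneous MDA-MB-468 flank xenografts (about 1 million cells), with MDA-MB-435 (about 1 million cells) implanted in the shoulder in some cohorts. Under isoflurane, 1–2 MBq radiotracer in saline was given by tail-vein injection. Mice (n = 4 per time point) were euthanized 1–3 h post injection. Blood, tumor and tissues were weighed and counted, giving decay-corrected %ID/g.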

Mus musculus [4] = assay: Biodistribution in tumor of EGFR negative-MDA-MB-435 cells-xenografted tumor-bearing nude SCID mouse at 1 to 2 MBq, iv after 1 to 3 hrs postinjection; settings: in vivo
Bone [5] = assay: Biodistribution in tumor-bearing nude SCID mouse bone at 1 to 2 MBq, iv after 3 hrs postinjection; type: ADME, organism-based, Bone element; settings: in vivo; outline: as §1
Mus musculus [6] = assay: Biodistribution in tumor of EGFR negative-MDA-MB-435 cells-xenografted tumor-bearing nude SCID mouse at 1 to 2 MBq, iv after 1 hr postinjection; type: ADME, organism-based, Neoplasm; settings: in vivo; outline: as §1
Mus musculus [7] = assay: Biodistribution in tumor of EGFR positive-MDA-MB-468 cells-xenografted tumor-bearing nude SCID mouse at 1 to 2 MBq, iv after 1 hr postinjection; type: ADME, organism-based, Neoplasm; settings: in vivo; outline: as §1
Bone [8] = assay: Biodistribution in tumor-bearing nude SCID mouse bone at 1 to 2 MBq, iv after 2 hrs postinjection; type: ADME, organism-based, Bone element; settings: in vivo; outline: as §1

Row | Compound | Stability (Hepatocyte) | Drug uptake (Mus musculus [1]) [%] | Drug uptake (Mus musculus [2]) | Drug uptake (Bone [3]) [%] | Drug uptake (Mus musculus [4]) [%] | Drug uptake (Bone [5]) [%] | Drug uptake (Mus musculus [6]) [%] | Drug uptake (Mus musculus [7]) [%] | Drug uptake (Bone [8]) [%]
1 | CCOc1cc2ncnc(Nc3cccc([18F])c3)c2cc1OCC | Stable | – | – | – | – | – | – | – | –
2 | COc1cc2ncnc(Nc3ccccc3[18F])c2cc1OC | Stable | < 0.6 | Active | 2 | < 0.6 | 2 | < 0.6 | < 0.6 | –
3 | COc1cc2ncnc(Nc3cccc([18F])c3)c2cc1OC | Stable | – | – | – | – | – | – | – | –
4 | COc1cc2ncnc(Nc3ccc([18F])cc3)c2cc1OC | Unstable | < 0.6 | – | 5 | < 0.6 | – | < 0.6 | < 0.6 | 5
5 | CCOc1cc2ncnc(Nc3ccccc3[18F])c2cc1OCC | Stable | < 0.6 | – | 2 | < 0.6 | 2 | < 0.6 | < 0.6 | –
6 | CCOc1cc2ncnc(Nc3ccc([18F])cc3)c2cc1OCC | Unstable | < 0.6 | – | 5 | < 0.6 | – | < 0.6 | < 0.6 | 5
